Assay results as given in ChEMBL document CHEMBL1687900, “Potent farnesyltransferase inhibitors with 1,4-diazepane scaffolds as novel destabilizing microtubule agents in hormone-resistant prostate cancer” (J Med Chem, 2011).
The source made the active and inactive calls. The rule behind the calls is not given here.

Experiments:
[1] = Inhibition of FTase
Outline: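 Partially purified recombinant yeast FTase (2.2 mg/mL stock) and dansyl-GCVLS peptide (2 μM solution) were used with inhibitor in DMSO. Buffer was 50 mM Tris/HCl pH 7.5, 5.5 mM DTT, 10 mM MgCl2, 10 μM ZnCl2 and 0.08% CHAPS. Reaction was started with 10 μM FPP solution (1:10 addition). Fluorescence (ex 340 / em 486 nm) was followed 15 min at 30 °C. Values are the mean of three determinations.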

[2] = tested on: PC-3; experiment: Anticancer activity against hormone-resistant human PC3 cells assessed as cell proliferation at 100 uM after 72 hrs by MTT assay; format: functional; conditions: PC-3, 72 h
[3] = tested on: PC-3; experiment: Anticancer activity against hormone-resistant human PC3 cells assessed as cell proliferation after 72 hrs by MTT assay; format: functional, cell-based; conditions: PC-3, 72 h
Outline: (§1)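 DU145 or PC3 cells (RPMI 1640, 10% FBS, 2 mM glutamine, 37 °C, 5% CO2) seeded at (1.6-1.8) 10^4 per well. After 72 h they were serum-deprived, and next day treated with various compound concentrations for 72 h. Viability was read by MTT (4 mg/mL, 4 h), SDS/HCl lysis and absorbance at 570 nm. Values come from at least three independent determinations.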

[4] = tested on: DU-145; experiment: Anticancer activity against hormone-resistant human DU145 cells assessed as cell proliferation at 100 uM after 72 hrs by MTT assay; format: functional; conditions: DU-145, 72 h
[5] = tested on: DU-145; experiment: Anticancer activity against hormone-resistant human DU145 cells assessed as cell proliferation after 72 hrs by MTT assay; format: functional, cell-based; conditions: DU-145, 72 h; outline: as §1
[6] = tested on: Liver microsomes; experiment: Metabolic stability of the compound in human liver microsome assessed as compound remaining; format: ADME
Outline: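 Metabolic stability was tested in human liver microsomes, expressed as percentage of parent compound remaining at assay end.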

[7] = Apparent permeability across human Caco2 cells; format: ADME, cell-based; conditions: Caco-2
[8] = tested on: PC-3; experiment: Induction of disorganization of tubulin in human PC3 cells assessed as microtubule bundles at 32 uM by immunofluorescence microscopy; format: functional, cell-based
Outline: (§2)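 PC3 cells were grown on poly-D-lysine coverslips overnight, synchronized, then exposed 24 h to compound or DMSO. They were fixed in 4% paraformaldehyde, permeabilized with 0.5% Triton X-100, and blocked 45 min in 5% BSA. Staining used Alexa 488 anti-α-tubulin (1/100). Microtubule network was examined by fluorescence microscopy.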

[9] = tested on: PC-3; experiment: Induction of disorganization of tubulin in human PC3 cells assessed as decrease in microtubulin mass at 32 uM by immunofluorescence microscopy; format: functional, cell-based; outline: as §2
[10] = tested on: PC-3; experiment: Induction of disorganization of tubulin in human PC3 cells assessed as microtubule bundles at 18 uM by immunofluorescence microscopy; format: functional, cell-based; outline: as §2
[11] = tested on: PC-3; experiment: Induction of disorganization of tubulin in human PC3 cells assessed as decrease in microtubulin mass at 18 uM by immunofluorescence microscopy; format: functional, cell-based; outline: as §2
[12] = tested on: DU-145; experiment: Anticancer activity against human DU145 cells xenografted mouse assessed as suppression of tumor at 30 mg/kg; format: functional
[13] = tested on: PC-3; experiment: Anticancer activity against human PC3 cells xenografted mouse assessed as suppression of tumor at 30 mg/kg; format: functional
[14] = tested on: PC-3; experiment: Induction of disorganization of tubulin in human PC3 cells assessed as microtubule bundles at 75 uM after 24 hrs by immunofluorescence microscopy; format: functional, cell-based; outline: as §2
[15] = tested on: PC-3; experiment: Induction of disorganization of tubulin in human PC3 cells assessed as microtubule bundles at 21 uM by immunofluorescence microscopy; format: functional, cell-based; outline: as §2

SMILES	IC50 [1]	inhibition at 100 µM [2]	IC50 [3]	inhibition at 100 µM [4]	IC50 [5]	further results
N#Cc1ccc(Cn2cncc2CN2CCC(c3ccccc3)N(C(=O)C3CCCCC3)CC2)cc1 (configuration not stated)	0.503 µM	5%				
COc1cccc(C(=O)N2CCCN(Cc3cncn3Cc3ccc(C#N)cc3)CC2)c1OC	0.043 µM		80 µM	44%		
N#Cc1ccc(Cn2cncc2CN2CCC(c3ccccc3)N(C(=O)c3cccc4ccccc34)CC2)cc1 (configuration not stated)	0.06 µM		50 µM		54 µM	
N#Cc1ccc(Cn2cncc2CN2CCCN(C(=O)c3ccsc3)CC2)cc1	0.042 µM	4%		3%		
N#Cc1ccc(Cn2cncc2CN2CCCN(C(=O)C3CCCCC3)CC2)cc1	0.024 µM	20%		23%		
N#Cc1ccc(Cn2cncc2CN2CCC(c3ccccc3)N(C(=O)C34CC5CC(CC(C5)C3)C4)CC2)cc1 (configuration not stated)	0.017 µM		41 µM		42 µM	
N#Cc1ccc(Cn2cncc2CN2CCCN(C(=O)c3cccc4ccccc34)CC2)cc1	0.039 µM		65 µM		44 µM	
N#Cc1ccc(Cn2cncc2CN2CCN(C(=O)C34CC5CC(CC(C5)C3)C4)CCC2c2ccccc2)cc1 (configuration not stated)	0.006 µM		32 µM		32 µM	Stability [6]: 3%; Papp [7]: 3.6 ×10⁻⁶ cm/s; Activity [8]: Active; Activity [9]: Active
N#Cc1ccc(Cn2cncc2CN2CCN(C(=O)c3ccccc3)CCC2c2ccccc2)cc1 (configuration not stated)	0.009 µM		33 µM		73 µM	
N#Cc1ccc(Cn2cncc2CN2CCN(C(=O)c3ccccc3-c3ccccc3)CCC2c2ccccc2)cc1 (configuration not stated)	0.017 µM		50 µM		35 µM	
N#Cc1ccc(Cn2cncc2CN2CCN(C(=O)C3CCCCC3)CCC2c2ccccc2)cc1 (configuration not stated)	0.007 µM		18 µM		29 µM	Stability [6]: 2%; Papp [7]: 25.1 ×10⁻⁶ cm/s; Activity [10]: Active; Activity [11]: Active
N#Cc1ccc(Cn2cncc2CN2CCC(c3ccccc3)N(C(=O)c3ccc(Cl)cc3Cl)CC2)cc1 (configuration not stated)	0.382 µM		76 µM	31%		
N#Cc1ccc(Cn2cncc2CN2CCN(C(=O)c3cccc4ccccc34)CCC2c2ccccc2)cc1 (configuration not stated)	0.018 µM		77 µM		48 µM	
CC(CCc1ccccc1)NCC(O)c1ccc(O)c(C(N)=O)c1 (configuration not stated) [LABETALOL]						Papp [7]: 7.3 ×10⁻⁶ cm/s
N#Cc1ccc(Cn2cncc2CN2CCCN(C(=O)Cc3cccc4ccccc34)CC2)cc1	0.013 µM	40%			93 µM	
N#Cc1ccc(Cn2cncc2CN2CCCN(C(=O)c3ccccc3)CC2)cc1	0.008 µM	22%		24%		
N#Cc1ccc(Cn2cncc2CN2CCC(c3ccccc3)N(C(=O)c3ccccc3-c3ccccc3)CC2)cc1 (configuration not stated)	0.057 µM		50 µM		47 µM	
CC[C@H](C)[C@@H](CO[C@@H](Cc1ccccc1)C(=O)N[C@@H](CCS(C)(=O)=O)C(=O)OC(C)C)NC[C@@H](N)CS	0.027 µM		75 µM		78 µM	inhibition in vivo at 30 mg/kg [12]: 85%; inhibition in vivo at 30 mg/kg [13]: 87%; Activity [14]: Active

SMILES	IC50 [1]	inhibition at 100 µM [2]	IC50 [3]	inhibition at 100 µM [4]	IC50 [5]	further results
N#Cc1ccc(Cn2cncc2CN2CCCN(C(=O)c3ccc(F)cc3)CC2)cc1	0.069 µM	40%		27%		
N#Cc1ccc(Cn2cncc2CN2CCCN(C(=O)c3ccccc3-c3ccccc3)CC2)cc1	0.026 µM		39 µM		43 µM	
N#Cc1ccc(Cn2cncc2CN2CCCN(C(=O)c3ccccc3Br)CC2)cc1	0.064 µM	15%		17%		
N#Cc1ccc(Cn2cncc2CN2CCCN(C(=O)c3ccc(-c4ccccc4)cc3)CC2)cc1	0.153 µM		50 µM		47 µM	
N#Cc1ccc(Cn2cncc2CN2CCCN(C(=O)c3ccc(Cl)cc3Cl)CC2)cc1	0.041 µM		26 µM		45 µM	
N#Cc1ccc(Cn2cncc2CN2CCCN(C(=O)c3cccc(-c4ccccc4)c3)CC2)cc1	0.043 µM		44 µM		42 µM	
CC(C)CC(=O)N1CCCN(Cc2cncn2Cc2ccc(C#N)cc2)CC1	0.205 µM	13%		18%		
N#Cc1ccc(Cn2cncc2CN2CCCN(C(=O)c3ccncc3)CC2)cc1	0.142 µM	12%		6%		
N#Cc1ccc(Cn2cncc2CN2CCCN(C(=O)c3ccccc3F)CC2)cc1	0.14 µM	2%		7%		
N#Cc1ccc(Cn2cncc2CN2CCN(C(=O)c3ccc(Cl)cc3Cl)CCC2c2ccccc2)cc1 (configuration not stated)	0.021 µM		38 µM		44 µM	
CC(C)NCC(O)COc1cccc2ccccc12 (configuration not stated) [PROPRANOLOL]						Papp [7]: 41.1 ×10⁻⁶ cm/s
N#Cc1ccc(Cn2cncc2CN2CCCN(C(=O)c3ccc4ccccc4c3)CC2)cc1	0.035 µM		47 µM		52 µM	
Cc1cccc(C(=O)N2CCCN(Cc3cncn3Cc3ccc(C#N)cc3)CC2)c1	0.015 µM	0%		34%		
N#Cc1ccc(Cn2cncc2CN2CCCN(C(=O)c3ccccc3Cl)CC2)cc1	0.025 µM		70 µM		100 µM	
N#Cc1ccc(Cn2cncc2CN2CCC(c3ccccc3)N(C(=O)c3ccccc3)CC2)cc1 (configuration not stated)	0.079 µM		80 µM		75 µM	
CNC(=C[N+](=O)[O-])NCCSCc1ccc(CN(C)C)o1 [RANITIDINE]						Papp [7]: 0.7 ×10⁻⁶ cm/s
N#Cc1ccc(Cn2cncc2CN2CCCN(C(=O)C34CC5CC(CC(C5)C3)C4)CC2)cc1	0.005 µM		21 µM		44 µM	Stability [6]: 1%; Papp [7]: 28.8 ×10⁻⁶ cm/s; Activity [15]: Active
